Published values from different studies.
Protocols differ between the studies behind these lines.
CYP2C9: Cytochrome P450 2C9 (CYP2C9, Homo sapiens, UniProt P11712)

OCc1ccc(-c2nn(Cc3ccccn3)c3ccccc23)o1
half-life (metabolic stability; rat, liver microsomes; 1 µM, pH 7.4): 11 min

CSc1ccccc1C(=O)NCCn1cc(C(=O)NCc2cccc(C)n2)c(=O)c2cc3c(cc21)OC(F)(F)O3
IC50 (CYP2C9; enzyme activity, inhibitor; human, liver microsomes; 20 min, without NADPH, with preincubation): > 100 µM

COc1ccc(-c2coc3cc(O[C@@H]4O[C@H](CO)[C@@H](O)[C@H](O)[C@H]4O)ccc3c2=O)cc1O
IC50 (CYP2C9; enzyme activity, inhibitor; human, liver microsomes): > 200 µM

N#Cc1ccc(C[C@H](NC(=O)c2cc3cc(F)ccc3[nH]2)C(=O)N2CCc3ccccc32)cc1
half-life (metabolic stability; rat, liver microsomes; 10 µM, pH 7.4): 76 min

OCc1ccc(-c2nn(Cc3ccccc3)c3ccccc23)o1
half-life (metabolic stability; rat, liver microsomes): 5 min

CN(C)C(=O)c1cc2cnc(Nc3ccc(-c4ccc5c(=O)cc(N6CCOCC6)oc5c4)cc3)nc2n1C1CCCC1.Cl
AUC(0-inf) (BALB/c mouse, plasma; oral, 20 mg/kg): 7810 ng·h/mL

CC(=O)O[C@@H]1[C@@H](O)[C@H](O[C@H]2CC[C@]34C[C@]35CC[C@]3(C)[C@@H]([C@@]6(C)CC[C@@H](C(C)(C)O)O6)[C@@H](O)C[C@@]3(C)[C@@H]5C[C@H](O[C@@H]3O[C@H](CO)[C@@H](O)[C@H](O)[C@H]3O)[C@H]4C2(C)C)OC[C@H]1O
IC50 (CYP2C9; enzyme activity, inhibitor; human, liver microsomes): > 200 µM

CSc1ccccc1C(=O)NCCn1cc(C(=O)NCc2cccc(C)n2)c(=O)c2cc3c(cc21)OCO3
IC50 (CYP2C9; enzyme activity, inhibitor; human, liver microsomes; 20 min, without NADPH, with preincubation): > 100 µM

Cc1ccc(-c2nnc(N[C@@H](Cc3ccc(C#N)cc3)C(=O)N3CCc4ccccc43)o2)cc1
half-life (metabolic stability; rat, liver microsomes; 10 µM, pH 7.4): 14 min
